Assay results: ChEMBL document CHEMBL1148220, “Antineoplastic agents. 529. Isolation and structure of nootkastatins 1 and 2 from the Alaskan yellow cedar Chamaecyparis nootkatensis” (2004)
In brackets after ≈: the same amount, converted by molar mass. Activity calls are given as the source filed them. The rule behind the calls is not given here.

Columns and labels:
Candida albicans [1] = assay: Antimicrobial activity against Candida albicans ATCC 90028 after 48 hrs by broth microdilution assay in presence of 25% human serum; assay type: functional; conditions: ATCC 90028, 48 h
Outline: (§1)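 For yeasts, NCCLS broth microdilution was run in medium supplemented with 25% heat-inactivated, filter-sterilized normal human serum. Compounds were reconstituted in sterile DMSO and diluted in medium just before the assay. MIC was the lowest concentration giving optically clear wells.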

Streptococcus pneumoniae [2] = assay: Antimicrobial activity against Streptococcus pneumoniae ATCC 6303 after 24 hrs by broth microdilution assay in presence of 25% human serum; assay type: functional; conditions: ATCC 6303, 24 h
Outline: (§2)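 Bacteria were tested by NCCLS broth microdilution in medium containing 25% heat-inactivated, filter-sterilized normal human serum. Compounds were dissolved in sterile DMSO and diluted in medium immediately before use. MIC was the lowest concentration with no visible growth (optically clear). Assays were repeated on separate days.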

Escherichia coli [3] = assay: Antimicrobial activity against Escherichia coli ATCC 25922 at 64 ug/mL after 24 hrs by broth microdilution assay; assay type: functional, organism-based
KM-20L2 = assay: Cytotoxicity against human KM20L2 cells after 48 hrs by SRB assay; assay type: functional; conditions: KM-20L2, 48 h
MCF7 = assay: Cytotoxicity against human MCF7 cells after 48 hrs by SRB assay; assay type: functional; conditions: MCF7, 48 h
Enterococcus faecium = assay: Antimicrobial activity against vancomycin-resistant Enterococcus faecium after 24 hrs by broth microdilution assay in presence of 25% human serum; assay type: functional
Outline: as §2, with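 “Bacterial” for “Bacteria were tested by”, “microdilution run” for “microdilution”, “with” for “containing”, “taken up” for “dissolved”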

DU-145 = assay: Cytotoxicity against human DU145 cells after 48 hrs by SRB assay; assay type: functional; conditions: DU-145, 48 h
Streptococcus pyogenes = assay: Antimicrobial activity against penicillin-resistant Streptococcus pyogenes after 24 hrs by broth microdilution assay in presence of 25% human serum; assay type: functional
Outline: as §2, with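 “Bacterial” for “Bacteria were tested by”, “microdilution run” for “microdilution”, “with” for “containing”, “taken up” for “dissolved”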

Enterococcus faecalis [4] = assay: Antimicrobial activity against Enterococcus faecalis ATCC 29212 after 24 hrs by broth microdilution assay in presence of 25% human serum; assay type: functional; conditions: ATCC 29212, 24 h; outline: as §2
Enterobacter cloacae [5] = assay: Antimicrobial activity against Enterobacter cloacae ATCC 13047 at 64 ug/mL after 24 hrs by broth microdilution assay; assay type: functional, organism-based
Cryptococcus neoformans [6] = assay: Antimicrobial activity against Cryptococcus neoformans ATCC 90122 after 24 hrs by broth microdilution assay; assay type: functional; conditions: ATCC 90112, 24 h, in the assay text read “ATCC 90112” for “ATCC 90122”
Outline: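 Yeasts were tested by NCCLS broth microdilution. Compounds were dissolved in a small volume of sterile DMSO and diluted in the appropriate medium immediately before testing. MIC was the lowest concentration inhibiting all visible growth (optically clear). Assays were repeated on separate days.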

SF-268 = assay: Cytotoxicity against human SF268 cells after 48 hrs by SRB assay; assay type: functional; conditions: SF-268, 48 h
BXPC-3 = assay: Cytotoxicity against human BxPC3 cells after 48 hrs by SRB assay; assay type: functional; conditions: BXPC-3, 48 h
Staphylococcus aureus [7] = assay: Antimicrobial activity against methicillin-resistant Staphylococcus aureus after 24 hrs by broth microdilution assay in presence of 25% human serum; assay type: functional
Outline: as §2, with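 “Bacterial” for “Bacteria were tested by”, “microdilution run” for “microdilution”, “with” for “containing”, “taken up” for “dissolved”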

Rhodococcus sp. = assay: Antimicrobial activity against Rhodococcus sp. after 24 hrs by broth microdilution assay in presence of 25% human serum; assay type: functional; conditions: Rhodococcus sp. (in: high G+C Gram-positive bacteria); outline: as §2
Cryptococcus neoformans [8] = assay: Antimicrobial activity against fluconazole-resistant Cryptococcus neoformans after 48 hrs by broth microdilution assay in presence of 25% human serum; assay type: functional
Nakaseomyces glabratus = assay: Antimicrobial activity against Candida glabrata after 48 hrs by broth microdilution assay in presence of 25% human serum; assay type: functional; outline: as §1
Escherichia coli [9] = assay: Antimicrobial activity against Escherichia coli ATCC 25922 after 24 hrs by broth microdilution assay in presence of 25% human serum; assay type: functional; conditions: ATCC 25922, 24 h; outline: as §2
Streptococcus pneumoniae [10] = assay: Antimicrobial activity against Streptococcus pneumoniae ATCC 6303 after 24 hrs by broth microdilution assay; assay type: functional; conditions: ATCC 6303, 24 h
Outline: (§3)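 Bacterial MICs were determined by NCCLS broth microdilution. Compounds were dissolved in a small volume of sterile DMSO and diluted in the appropriate medium just before testing. MIC was the lowest concentration giving no visible growth (optically clear). Assays were repeated on separate days.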

Candida albicans [11] = assay: Antimicrobial activity against Candida albicans ATCC 90028 at 64 ug/mL after 48 hrs by broth microdilution assay; assay type: functional, organism-based
Neisseria gonorrhoeae [12] = assay: Antimicrobial activity against Neisseria gonorrhoeae ATCC 49226 at 64 ug/mL after 24 hrs by broth microdilution assay; assay type: functional; conditions: ATCC 49226, 24 h
Streptococcus pneumoniae [13] = assay: Antimicrobial activity against penicillin-resistant Streptococcus pneumoniae after 24 hrs by broth microdilution assay in presence of 25% human serum; assay type: functional
Outline: as §2, with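 “Bacterial” for “Bacteria were tested by”, “microdilution run” for “microdilution”, “with” for “containing”, “taken up” for “dissolved”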

Cryptococcus neoformans [14] = assay: Antimicrobial activity against Cryptococcus neoformans ATCC 90122 after 24 hrs by broth microdilution assay in presence of 25% human serum; assay type: functional; conditions: ATCC 90112, 24 h, in the assay text read “ATCC 90112” for “ATCC 90122”; outline: as §1
[15] = tested on: Staphylococcus epidermidis; assay: Antimicrobial activity against Staphylococcus epidermidis ATCC 49461 after 24 hrs by broth microdilution assay in presence of 25% human serum; assay type: functional; conditions: ATCC 49461, 24 h; outline: as §2
Enterococcus faecalis [16] = assay: Antimicrobial activity against Enterococcus faecalis ATCC 29212 after 24 hrs by broth microdilution assay; assay type: functional; conditions: ATCC 29212, 24 h; outline: as §3
Micrococcus luteus [17] = assay: Antimicrobial activity against Micrococcus luteus Presque Isle 456 after 24 hrs by broth microdilution assay; assay type: functional; outline: as §3
[18] = tested on: Stenotrophomonas maltophilia; assay: Antimicrobial activity against Stenotrophomonas maltophilia ATCC 13637 after 24 hrs by broth microdilution assay in presence of 25% human serum; assay type: functional; conditions: ATCC 13637, 24 h; outline: as §2
Staphylococcus aureus [19] = assay: Antimicrobial activity against Staphylococcus aureus ATCC 29213 after 24 hrs by broth microdilution assay in presence of 25% human serum; assay type: functional; conditions: ATCC 29213, 24 h; outline: as §2
Micrococcus luteus [20] = assay: Antimicrobial activity against Micrococcus luteus Presque Isle 456 after 24 hrs by broth microdilution assay in presence of 25% human serum; assay type: functional; outline: as §2
Staphylococcus aureus [21] = assay: Antimicrobial activity against Staphylococcus aureus ATCC 29213 after 24 hrs by broth microdilution assay; assay type: functional; conditions: ATCC 29213, 24 h; outline: as §3
P388 = assay: Cytotoxicity against mouse P388 cells; assay type: functional; conditions: read-out: ED50 (the source's name)
[22] = tested on: Stenotrophomonas maltophilia; assay: Antimicrobial activity against Stenotrophomonas maltophilia ATCC 13637 at 64 ug/mL after 24 hrs by broth microdilution assay; assay type: functional, organism-based
NCI-H460 = assay: Cytotoxicity against human NCI-H460 cells after 48 hrs by SRB assay; assay type: functional; conditions: NCI-H460, 48 h
Neisseria gonorrhoeae [23] = assay: Antimicrobial activity against Neisseria gonorrhoeae ATCC 49226 after 24 hrs by broth microdilution assay in presence of 25% human serum; assay type: functional; conditions: ATCC 49226, 24 h; outline: as §2
Enterobacter cloacae [24] = assay: Antimicrobial activity against Enterobacter cloacae ATCC 13047 after 24 hrs by broth microdilution assay in presence of 25% human serum; assay type: functional; conditions: ATCC 13047, 24 h; outline: as §2

Structure (SMILES): CO[C@H]1C[C@H]2C(C)(C)CCC[C@]2(C)c2ccc(O)c(C(C)C)c21 [NOOTKASTATIN 1]
- MIC (Candida albicans [1]): > 64 µg/mL
- MIC (Streptococcus pneumoniae [2]): > 64 µg/mL
- Activity (Escherichia coli [3]): inactive
- GI50 (KM-20L2): 0.98 µg/mL (≈ 3.1 µM)
- GI50 (MCF7): 2 µg/mL (≈ 6.32 µM)
- MIC (Enterococcus faecium): > 64 µg/mL
- GI50 (DU-145): 1.1 µg/mL (≈ 3.48 µM)
- MIC (Streptococcus pyogenes): > 64 µg/mL
- MIC (Enterococcus faecalis [4]): > 64 µg/mL
- Activity (Enterobacter cloacae [5]): inactive
- MIC (Cryptococcus neoformans [6]): 64 µg/mL (≈ 202 µM)
- GI50 (SF-268): 0.85 µg/mL (≈ 2.69 µM)
- GI50 (BXPC-3): 2.1 µg/mL (≈ 6.64 µM)
- MIC (Staphylococcus aureus [7]): > 64 µg/mL
- MIC (Rhodococcus sp.): > 64 µg/mL
- MIC (Cryptococcus neoformans [8]): > 64 µg/mL
- MIC (Nakaseomyces glabratus): > 64 µg/mL
- MIC (Escherichia coli [9]): > 64 µg/mL
- MBC (Streptococcus pneumoniae [10]): 64 µg/mL (≈ 202 µM)
- MIC (Streptococcus pneumoniae [10]): 64 µg/mL (≈ 202 µM)
- Activity (Candida albicans [11]): inactive
- MBC (Neisseria gonorrhoeae [12]): 4 µg/mL (≈ 12.6 µM)
- MIC (Neisseria gonorrhoeae [12]): 2 µg/mL (≈ 6.32 µM)
- MIC (Streptococcus pneumoniae [13]): > 64 µg/mL
- MIC (Cryptococcus neoformans [14]): > 64 µg/mL
- MIC [15]: > 64 µg/mL
- MBC (Enterococcus faecalis [16]): 16 µg/mL (≈ 50.6 µM)
- MIC (Enterococcus faecalis [16]): 4 µg/mL (≈ 12.6 µM)
- MBC (Micrococcus luteus [17]): 8 µg/mL (≈ 25.3 µM)
- MIC (Micrococcus luteus [17]): 2 µg/mL (≈ 6.32 µM)
- MIC [18]: > 64 µg/mL
- MIC (Staphylococcus aureus [19]): > 64 µg/mL
- MIC (Micrococcus luteus [20]): > 64 µg/mL
- MBC (Staphylococcus aureus [21]): 32 µg/mL (≈ 101 µM)
- MIC (Staphylococcus aureus [21]): 8 µg/mL (≈ 25.3 µM)
- EC50 (P388): 1.5 µg/mL (≈ 4.74 µM)
- Activity [22]: inactive
- GI50 (NCI-H460): 0.75 µg/mL (≈ 2.37 µM)
- MIC (Neisseria gonorrhoeae [23]): > 64 µg/mL
- MIC (Enterobacter cloacae [24]): > 64 µg/mL
